Data on four compounds can be found in ChEMBL document CHEMBL3124889, “Synthesis, spectroscopic, and photophysical characterization and photosensitizing activity toward prokaryotic and eukaryotic cells of porphyrin-magainin and -buforin conjugates” (J Med Chem, 2014).

In general, IC50 refers to the midpoint of a concentration-inhibition curve.

Each structure is given as a SMILES string. Active and inactive are the calls of the source. The calls are words filed in the database; no cut-off is given here. Where a SMILES comes first, the peptide text is derived from it. [ ]: non-standard residue; d: D form. The star is where a group is joined. Benzoyl(4-TriPhPorphyrinyl) = O=C(c1ccc(-c2c3nc(c(-c4ccccc4)c4ccc([nH]4)c(-c4ccccc4)c4nc(c(-c5ccccc5)c5ccc2[nH]5)C=C4)C=C3)cc1)*; X1 = C[n+]1ccc(-c2c3nc(c(-c4cc[n+](C)cc4)c4ccc([nH]4)c(-c4cc[n+](C)cc4)c4nc(c(-c5ccc(C(=O)*)cc5)c5ccc2[nH]5)C=C4)C=C3)cc1; His(π-Me) = Cn1cncc1C[C@H](N)C(=O)O

Series [1] in a line: Drug uptake in human HFFF2 cells assessed as increase in red fluorescence at 5 uM incubated for 60 to 3 hrs mins followed by irradiated with 13.5 J cm'-2 of blue light measured after drug washout by flow cytometry. As to conditions: hfff2, 5 µM. Format: ADME, cell-based. A general note: In flow cytometry, cells or beads pass a laser one at a time.
The nature of series [2]: Drug uptake in human HFFF2 cells in assessed as increase in red fluorescence at 5 uM incubated for 60 to 3 hrs mins by flow cytometry. Format: ADME, cell-based. As to conditions: hfff2, 5 µM.
A short description of series [3]: Photoinactivation of human HFFF2 cells incubated for 60 mins followed by irradiated with 13.5 J cm'-2 of blue light. As to conditions: HFFF2, light or radiation study, 1 h. Format: cell-based.
Series [4] is described as follows: Drug uptake in human HFFF2 cells assessed as increase in red fluorescence at 5 uM incubated for 60 to 3 hrs mins followed by irradiated with 13.5 J cm'-2 of blue light by fluorescence microscopic analysis. The class given is ADME, cell-based. As to conditions: hfff2, 5 µM.
Series [5] in a line: Drug uptake in human HFFF2 cells assessed as increase in red fluorescence at 5 uM incubated for 60 to 3 hrs mins followed by irradiated with 13.5 J cm'-2 of blue light by flow cytometry. The class given is ADME, cell-based. As to conditions: hfff2, 5 µM.
Series [6] has as its system Escherichia coli. Briefly: Photoinactivation of Escherichia coli ATCC 25922 assessed as log reduction of CFU at 15 uM incubated for 60 mins followed by irradiated with 13.5 J cm'-2 of blue light measured after drug washout. The class given is functional. The gist of the method: (§1)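 Stationary-phase overnight BHI cultures (37 °C) were washed and resuspended in PBS (pH 7.3) at ~2 × 10^7 cells/mL, then incubated with PS in the dark at rt for 60 min. Suspensions were left unwashed or washed three times with PBS. They were irradiated with blue light (390–460 nm, 15.2 mW cm−2) to 13.5 J cm−2. Serial 10-fold dilutions were plated in duplicate on BHI agar and cfu counted after overnight growth at 37 °C. Experiments were repeated at least three times.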

In series [7] the test system is Staphylococcus aureus. Briefly: Photoinactivation of methicillin-resistant Staphylococcus aureus ATCC BAA-44 at 0.5 to 1 uM incubated for 60 mins followed by irradiated with 13.5 J cm'-2 of blue light. The class given is functional, organism-based. In a few lines:
as §1

The test system of series [8] is Escherichia coli. Briefly: Drug uptake in Escherichia coli ATCC 25922 assessed as increase in red fluorescence at 5 uM incubated for 60 mins by flow cytometry. As to conditions: in vivo, 1 h. The class given is ADME, organism-based. The gist of the method: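 Stationary-phase cells grown overnight in BHI at 37 °C, washed twice, resuspended in PBS pH 7.3 at ~2 × 10^7 cells/mL. Exposed to PS in the dark at room temperature for 60 min, then analysed directly or after three PBS washes (centrifugation at 10 000g for 5 min). Read-out is cell-associated porphyrin red fluorescence by flow cytometry; background taken from cells without PS.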

Series [9] can be described thus: Photoinactivation of human HFFF2 cells at 5 uM incubated for 60 mins followed by irradiated with 13.5 J cm'-2 of blue light. The class given is cell-based. As to conditions: hfff2, 1 h. In a few lines: (§2)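 HFFF2 fibroblasts were grown in DMEM with 10% FBS at 37 °C and 5% CO2, seeded at 7 × 10^3 cells/well and grown 48 h. Cells were incubated 60 min in the dark with PS in medium with 3% FBS, washed twice with PBS containing Ca2+/Mg2+, and irradiated in PBS with 13.5 J cm−2 of blue light. After 24 h in 10% FBS medium, viability was read by MTS (1.5 h, A492) as % of untreated control.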

The test system of series [10] is Staphylococcus aureus. Briefly: Drug uptake in methicillin-resistant Staphylococcus aureus ATCC BAA-44 assessed as increase in red fluorescence at 1.5 uM incubated for 60 mins measured after drug washout by flow cytometry. Format: ADME, organism-based. The settings on record: in vivo, 1 h. The gist of the method: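 Stationary-phase overnight BHI cultures (37 °C) were washed twice and resuspended in PBS (pH 7.3) at ~2 × 10^7 cells/mL. They were then analysed by flow cytometry for cell-associated red porphyrin fluorescence, either unwashed or after three PBS washes (10 000g, 5 min). Cells without PS set the background fluorescence.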

Series [11] can be described thus: Drug uptake in human HFFF2 cells assessed as increase in red fluorescence at 5 uM incubated for 60 mins followed by irradiated with 13.5 J cm'-2 of blue light by flow cytometry. As to conditions: hfff2, 1 h. The class given is ADME, cell-based.
Series [12] can be described thus: Photoinactivation of human HFFF2 cells at 3 uM incubated for 60 mins followed by irradiated with 13.5 J cm'-2 of blue light. The class given is cell-based. The settings on record: hfff2, 1 h. The gist of the method: as §2
Series [13] deals with Escherichia coli. Briefly: Photoinactivation of Escherichia coli ATCC 25922 assessed as log reduction of CFU at 5 uM incubated for 60 mins followed by irradiated with 13.5 J cm'-2 of blue light measured after drug washout. The class given is functional. In a few lines:
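Overnight BHI cultures (37 °C, stationary phase) washed and resuspended in PBS pH 7.3 at ~2 × 10^7 cells/mL. Incubated with increasing PS concentrations for 60 min in the dark at room temperature. Serial 10-fold dilutions plated in duplicate on BHI agar for CFU; at least three independent experiments.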

The nature of series [14]: Solubility of the compound in water. Format: physicochemical. As to conditions: buffer.

For `CC[C@H](C)[C@H](NC(=O)[C@H](Cc1ccc(O)cc1)NC(=O)[C@@H](NC(=O)[C@@H]1CCCN1C(=O)[C@H](CCCNC(=N)N)NC(=O)[C@H](CC(N)=O)NC(=O)[C@H](CC(N)=O)NC(=O)CNC(=O)c1ccc(-c2c3nc(c(-c4cc[n+](C)cc4)c4ccc([nH]4)c(-c4cc[n+](C)cc4)c4nc(c(-c5cc[n+](C)cc5)c5ccc2[nH]5)C=C4)C=C3)cc1)C(C)C)C(=O)N1CCC[C@H]1C(=O)N[C@@H](CCC(N)=O)C(=O)N1CCC[C@H]1C(=O)N[C@@H](CCCNC(=N)N)C(=O)N1CCC[C@H]1C(=O)N1CCC[C@H]1C(=O)N[C@@H](Cc1cncn1C)C(=O)N1CCC[C@H]1C(=O)N[C@@H](CCCNC(=N)N)C(=O)N[C@@H](CC(C)C)C(=O)O` (X1-GNNRPVYIPQPRPP[His(π-Me)]PRL-OH), the Drug uptake result is recorded as “Active” in series [1], “Active” in [2], “Not Active” in series [4] and “Active” in [5]. In [3], the IC50 came out at 9 nM.

Consider `C[n+]1ccc(-c2c3nc(c(-c4cc[n+](C)cc4)c4ccc([nH]4)c(-c4ccc(C(=O)O)cc4)c4ccc([nH]4)c(-c4cc[n+](C)cc4)c4nc2C=C4)C=C3)cc1`, for which the CFU/ml in series [6] stood at 1 log reduction. Also, the Drug uptake entry in series [1] is recorded as “Active”; in series [2], “Active”; in series [8], “Not Active”; in series [10], “Not Active”; in series [4] it was “Not Active”; in [11] it was “Active”. The Drug uptake result in [5] is recorded as “Active”. Besides, the result in series [7] and in series [13] was Active. The compound also showed an IC50 in series [3] of 230 nM. For the same compound, the Activity result in series [9] and in [12] was “Toxic” each time.

Regarding `O=C(O)c1ccc(-c2c3nc(c(-c4ccccc4)c4ccc([nH]4)c(-c4ccccc4)c4nc(c(-c5ccccc5)c5ccc2[nH]5)C=C4)C=C3)cc1`, the Drug uptake result is recorded as “Active” in series [1]; “Active” in [2]; “Not Active” in series [8]; “Not Active” in series [10]; “Not Active” in series [4]; “Active” in series [11]. Besides, the Drug uptake result in [5] is recorded as “Active”. In series [3], this compound returned a 50% inhibitory concentration (IC50) of 1270 nM. Also, the Activity result in [9] and in series [12] was “Toxic” throughout. Also, the solubility entry in [14] is recorded as “Insoluble”.

For the compound `CC[C@H](C)[C@H](NC(=O)[C@H](Cc1ccc(O)cc1)NC(=O)[C@@H](NC(=O)[C@@H]1CCCN1C(=O)[C@H](CCCNC(=N)N)NC(=O)[C@H](CC(N)=O)NC(=O)[C@H](CC(N)=O)NC(=O)CNC(=O)c1ccc(-c2c3nc(c(-c4ccccc4)c4ccc([nH]4)c(-c4ccccc4)c4nc(c(-c5ccccc5)c5ccc2[nH]5)C=C4)C=C3)cc1)C(C)C)C(=O)N1CCC[C@H]1C(=O)N[C@@H](CCC(N)=O)C(=O)N1CCC[C@H]1C(=O)N[C@@H](CCCNC(=N)N)C(=O)N1CCC[C@H]1C(=O)N1CCC[C@H]1C(=O)N[C@@H](Cc1cnc[nH]1)C(=O)N1CCC[C@H]1C(=O)N[C@@H](CCCNC(=N)N)C(=O)N[C@@H](CC(C)C)C(=O)O` ({Benzoyl(4-TriPhPorphyrinyl)}-GNNRPVYIPQPRPPHPRL-OH), the Drug uptake entry in [1], in [2], in series [4] and in series [5] was “Active” throughout. The same compound displayed an IC50 in series [3] of 21 nM.
